Reference: the EternaBench riboswitch data

Test system: MS2 coat protein
Assay: apparent Kd, MS2 coat protein; higher = weaker binding; RNA-MaP array; FMN 200 µM where present
Summary of the method: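 Two titrations, one without ligand and one with constant ligand, were run with SNAP-549-labelled MS2 coat protein from 0.7 or 1.5 nM, doubling to 3 µM. The targets were designs transcribed by stalled E. coli RNA polymerase on Illumina sequencing-chip clusters, in 100 mM Tris-HCl pH 7.5, 80 mM KCl, 4 mM MgCl2, BSA, DTT, yeast tRNA and Tween-20. The apparent Kd is the median of filtered per-cluster binding-curve fits, with green signal normalised to red-channel RNA signal and control-cluster median Fmax.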

[1] = designed as: OFF switch for flavin mononucleotide, no ligand
[2] = ligand present: flavin mononucleotide, designed as: OFF switch for flavin mononucleotide
[3] = designed as: ON switch for flavin mononucleotide, no ligand
[4] = ligand present: flavin mononucleotide, designed as: ON switch for flavin mononucleotide

Sequence | apparent Kd [1] [nM] | apparent Kd [2] [nM] | apparent Kd [3] [nM] | apparent Kd [4] [nM]
AAUGAUUGAUUCCACUUAUACAUGAGGAUCACCCAUGUUAUCGAGGAUAUGCAUUAGAGUGUUUAGCAGAAGGCGAUGUAAUUG | 7.82 | 25 | – | –
AAUGGCUGAGGAUAUACACUCACGUCUAAAAGGUUCAAAUGACAUGAGGAUCACCCAUGUAGAAGGCAGCCCGA | – | 50.2 | – | –
AAUGUUUGAUUCCACUUAUACAUGAGGAUCACCCAUGUUAUCGAGGAUAUGCAUUAGAGCGUUUAGCAGAAGGCGAUGUAAUUG | 7.41 | 20.3 | – | –
AAUUAACAUGAGGAUCACCCAUGUGAGGAUAUGGUAUUACUUGGACAGCUAUGAUCUACCAGAAGGCACAUAUA | 28.7 | 49.4 | – | –
AAUUAACUCACAGGAUAUAGCAGAGGUCGAGUGAACUUACACGCGACGAGGCUAGAAGGGUGACCACAUGAGGAUCACCCAUGU | – | – | 872 | 103
AAUUAGGUCACAGGAUAUACAACUUCCAAUGCUGUAGAAGGGUGUCACAUACUUAGCUGACAUGAGGAUCACCCAUGUAUCCAC | – | – | 184 | 70.5
AAUUAGGUCACAGGAUAUACAUCAUCCAUAGCUGUAGAAGGGUGUCAAAAUAAUAUCUGACAUGAGGAUCACCCAUGUUUCCAC | – | – | 25 | 14.5
AAUUAUUUACAGAAGGAGUAUGAUAAUGUUUUACUAGGAUAUGUAUACAUGAGGAUCACCCAUGUUAUUGUAGGUUUUUUAUGU | 12.7 | 9.65 | – | –
AAUUAUUUGUAGAAGGAAGGAGAUUUUGUAUUCUUAGGAUAUACUAUUACAUGAGGAUCACCCAUGUUUGUUGGGUUGCAAUGU | 315 | 323 | – | –
AAUUCAAACAGAGGAUAUUGUUUAUCUCUAUUGCAAGAAGGCUGAUCUUACUACUUACUUAUGAAACAUGAGGAUCACCCAUGU | – | – | 36.6 | 31.8
AAUUCACAUGAGGAUCACCCAUGUCAGGAUAUGGUUUCACGUGUUUCUGUGCUUGAGGCCAGAAGGGACAGCUA | 65.5 | 76.5 | – | –
AAUUCGUGUCGAGGAUAUAUUAUAUGACAACAAACACAUACAUGAGGAUCACCCAUGUCCCAUGUAUAGAAGGCGAUGUGUGUG | – | – | 260 | 228
AAUUCGUUCUAGAAGGUGCAUUUGUUAAACGUGCAAGGAUAUAGACAUGAGGAUCACCCAUGUCUAUGAGACAUCGGCCUCCUG | 5.33 | 8.23 | – | –
AAUUGACACGUAGGAUAUCGAUCUAUAUUAACUCGAGAAGGACGUACAUGAGGAUCACCCAUGUUUAAUGGAGUAGAUAUGUUG | 82.8 | 308 | – | –
AAUUGGAUCCAGAAGGCAUGGACGACCCGUCACAUUAACAUGAGGAUCACCCAUGUGAAAACACAUGAGGAUAUGGAUCCUAAA | – | – | 28.7 | 7.44
AAUUUACAGGGAGGAUAUACAUGAGGAUCACCCAUGUAAUCAUAUGAUAUUUUUUUUGUAUGAGUGUAGAAGGCCCAAAUAAAA | 9.32 | 11.1 | – | –
AAUUUACAUGAGGAUCACCCAUGUGAGGAUAUAUAUAUAUGCUUGUUAUUGCGUGUGUGUAGAAGGCGCGUGAU | 21.1 | 21 | – | –
AAUUUCAGAAGAGGAUAUUGACAUGAGGAUCACCCAUGUAUUUGGGAAUGUUUACUGAAUUCUUACAAGAAGGUUUACGAACUU | 98 | 79.7 | – | –
AAUUUGUGAAAAUUACAUGAGGAUCACCCAUGUUAGGGAAUGCAGGAUAUGUGGAAUAUUAUUUAACAGAAGGGCAAUAAUUUU | – | – | 56.3 | 41.6
ACAAAUGGAGGAUAUACAUGAGGAUCACCCAUGUAUAUCCUACAUAUGUGAUAAUCAUGUAGAAGGCCAUUUGA | 12.3 | 11 | – | –
ACAAGACAUGAGGAUCACCCAUGUGAGGAUAUGCUCGGAUGACAUGACGUUAGCUAACGCAGAAGGCACAAUAA | 55.8 | 56 | – | –
ACAAGAUCAGGAUAUACAUGAGGAUCACCCAUGUAUAUCCAAAAAGGGCUUUCUACAUGUAGAAGGGAUCUUGU | 13.4 | 13.1 | – | –
ACAAGAUCAGGAUAUACAUGAGGAUCACCCAUGUUUAUCAAAAAAAGGCUUUCAUCAUGUAGAAGGGAUCUUGU | 99 | 126 | – | –
ACAAUAGUAUCACAUGUAUUACAUGAGGAUCACCCAUGUAACUAGGAUAUGUUUUAAAAUUUACAACAGAAGGAGUUAUUAUGU | 8.2 | 14.6 | – | –
ACAAUGUUAGGAUAUCUGAGAAUUAGUCUCGACUAGUCGAAGGAGAAGGAACAUGAGGAUCACCCAUGUAGAUC | 43.4 | 275 | – | –
ACACAGAAAGGAUAUGCAGGGAGAUAAAGCUUCUUGUUCCAACAUGAGGAUCACCCAUGUAGAAGGUUCGAAAA | 32 | 99.5 | – | –
ACAGACCAUCGAGGAUAUGAACAUGAGGAUCACCCAUGUAAGUGGAAGAUGGUGAUUCCUGGGCUUCAGAAGGCGAACGUCAGG | 6.12 | 11.8 | – | –
ACAGAGCCUGACAUGAGGAUCACCCAUGUUAGAUUGUUAUGUCAGGAUAUUGUCUAGCAACUAGACAAGAAGGGAUGCUCUGUG | – | – | 392 | 29.8
